Screening data deposited in PubChem by Broad Institute.
STK33 kinase inh = inhibitors of human STK33 kinase; purified STK33, MBP phosphorylation, ADP-Glo luminescence; inhibition, % at 10 µM; hit rate 0.073% among 320,000; AID 2661;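 active means inhibition at or above 25%, using the most active replicate where run in duplicate; inactive means inhibition below 25%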
Dyrk1A ADPGlo = inhibitors of rat Dyrk1A kinase; Q63470; ADP-Glo luminescence, NFATc1 peptide; inhibition, % at 12.5 µM; hit rate 0.43% among 310,000; in the data active means inhibition above about 50%;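 further: plate controls were vehicle with enzyme for no effect and no enzyme for full effect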
GSK3B inh = inhibitors of human GSK3beta kinase | P49841 | GST-GSK3beta kinase, ADP-Glo luminescence, 60 min; stronger effect = lower value | activity score (negative = inhibition), % at 10 µM | hit rate 0.038% among 300,000;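 active means more than half of replicate wells score below -50%, meaning over 50% inhibition versus plate controls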;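 further: 0% = median DMSO wells and -100% = median GW8510 positive control wells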
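Assay system: GST-tagged human GSK3beta kinase, cell-free; Input: 1.6 ng GSK3beta; Medium: Tris/MgCl2 kinase buffer; Timing: 60 min enzyme reaction, room temperature; Signal: ADP-Glo luminescence quantifying ADP generated by kinase; Evaluation: score relative to plate controls; Benchmarks: DMSO neutral wells and GW8510 at 20 µM as positive.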
GSK3 alpha inh = blocks human GSK-3 alpha kinase; ADP-Glo luminescence, 60 min; inhibition, % at 10 µM; hit rate 0.1% among 320,000; AID 2650;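 active means more than half of replicates show inhibition above 20%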;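 further: GST-tagged GSK-3 alpha with peptide substrate and 25 µM ATP; 0% = DMSO neutral wells and 100% = GW8510 positive control wells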
Target sequence (P49840 whole entry, looked up): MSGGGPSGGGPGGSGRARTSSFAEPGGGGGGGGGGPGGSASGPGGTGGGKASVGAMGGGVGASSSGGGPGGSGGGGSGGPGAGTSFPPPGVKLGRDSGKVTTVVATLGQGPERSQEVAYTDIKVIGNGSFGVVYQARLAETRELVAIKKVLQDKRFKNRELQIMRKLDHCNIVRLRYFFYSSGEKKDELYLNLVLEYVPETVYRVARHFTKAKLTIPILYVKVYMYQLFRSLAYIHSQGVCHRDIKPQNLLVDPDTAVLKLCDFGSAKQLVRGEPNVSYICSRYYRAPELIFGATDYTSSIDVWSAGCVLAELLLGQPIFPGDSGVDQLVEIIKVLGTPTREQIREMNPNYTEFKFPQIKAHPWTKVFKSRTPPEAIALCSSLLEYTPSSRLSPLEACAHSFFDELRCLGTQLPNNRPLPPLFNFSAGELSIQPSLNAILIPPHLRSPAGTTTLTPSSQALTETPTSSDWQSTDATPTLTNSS
Starred values were filed as active, the others as inactive; . = no result given; ! = not confirmed by another sample. Shown is part of a subset that was picked to be rich in hits.

SMILES	STK33 kinase inh	Dyrk1A ADPGlo	GSK3B inh	GSK3 alpha inh
COc1cccc(-c2cn(C[C@H]3CC[C@@H]([C@@H]4CC[C@H](Cn5cc(-c6cccc(OC)c6)nn5)O4)O3)nn2)c1	0	3	2	-2
CN(C)C/C=C/C(=O)Nc1cccc(-c2c[nH]c3ncnc(Oc4ccc(NC(=O)CC(=O)Nc5ccc(F)cc5)cc4F)c23)c1	62*	68*	.	2
COc1ccc(Nc2nc(N3CCCC3)c3ccccc3n2)cc1	3	15	-4	2
COC(=O)c1ccc(COc2ccccc2/C=C/C(=O)c2ccc(OCC(=O)O)cc2)cc1	50*	-2	-8	-2
CC(=O)Nc1nonc1NC(C)=O	-2	-1	0	-3
COc1c(-c2ccc(O)c(O)c2)oc2cc(O)cc(O)c2c1=O	18	85*	1	90*
Cc1cn(C2OC(CC(=O)Oc3ccccc3)C(O)C2O)c(=O)[nH]c1=O (stereo unspecified)	0	-7	-25	52*
Nc1nc(Nc2cccc(F)c2)nc(N2CCOCC2)c1[N+](=O)[O-]	5	34	-19	24
COc1cc(/C=N/NC(=O)c2nnn(-c3nonc3N)c2-c2cccs2)ccc1O	4	48	1	75*
CCCn1c2ccc(/C(C)=N\O)cc2c2cc(/C(C)=N/O)ccc21	44*	3	-2	1
Cc1onc(-c2c(Cl)cccc2Cl)c1C(=O)Nc1ccc(N2CCOCC2)cc1	0	-1	-1	-3
Nc1nc(NCCO)nc(NC2CCCCC2)c1[N+](=O)[O-]	1	1	-11	86*
O=C(CCl)Oc1ccc2occ(C(=O)c3cccs3)c2c1	3	31	-72*	70*
CC(=O)c1cc(O)c2ccccc2c1O	-1	62*	1	-3
CCCN1C=CC(=C2C(=O)c3ccccc3C2=O)C=C1	31*	37	0	10
Cc1ccc(CNc2nc(N)c([N+](=O)[O-])c(NCCO)n2)cc1	2	.	-39	51*
COc1ccc(Nc2nc(NCCCN3CCOCC3)nc(N)c2[N+](=O)[O-])cc1	2	14	-56*	85*
Cc1cc(C=C2C(=O)c3ccccc3C2=O)c(C)n1-c1ccc(C(=O)O)cc1	32*	-4	0	2
CCN1C[C@@H]2[C@@H]3C(=O)N(C)C(=O)[C@@H]3[C@](C)(C1=O)N2C(=O)c1ccc(Cl)c(Cl)c1	.	-3	.	.
O=C(NC(=S)Nc1ccc(Cl)c(C(=O)O)c1)c1cccc(COc2ccccc2)c1	-6	-5	0	-5
CC1CCCCN1C(=O)CNCC1CCCO1 (stereo unspecified)	-2	-5	1	-2
CC(CC(=O)Nc1ncc([N+](=O)[O-])s1)c1ccccc1 (stereo unspecified)	-2	.	-20	52*
CC(=C/c1ccco1)/C=N/NC(=O)c1nnn(-c2nonc2N)c1CN(C)C	-1	-2	3	59*
Cc1cc(O)c(C=O)c2c1C(=O)Oc1c(CO)c(O)c3c(c1O2)C(O)OC3=O (stereo unspecified)	57*	51*	.	6
c1ccc(CCCNCC2COc3ccccc3O2)cc1 (stereo unspecified)	-1	4	2	.
SMILES	STK33 kinase inh	Dyrk1A ADPGlo	GSK3B inh	GSK3 alpha inh
CC1(C)Cc2cccc(C(=O)Nc3ccncc3)c2O1	10	46	1	73*
COc1cccc(NC(=O)C(=O)NCCc2ccc(F)cc2)c1	-1	.	1	1
CCOC(=O)C1CCCN(c2c(NCCc3cccc(C)c3)c(=O)c2=O)C1 (stereo unspecified)	-1	-3	2	-3
NC(N)=NS(=O)(=O)c1ccc(NC(=S)NC(=O)c2ccc3c(c2)OCO3)cc1	-1	-3	1	-4
O=C(COC(=O)c1cc(Cl)ccc1O)Nc1cc(C(F)(F)F)ccc1N1CCOCC1	-2	-2	.	-1
CCc1ccc(O)c(N=Cc2ccccc2O)c1	-4	0	6	-2
COc1cccc2c1cc1c(=O)n(CC(=O)NCCCN3CCCCC3)nc(C)n12	0	-2	-60*	-1
Nc1c(CO)nnn1-c1ccccc1	1	6	-21	50*
CCCCCCCCCCC[N+](C)(C)CC/C=C1/c2ccccc2Sc2ccc(Cl)cc21	31*	1	-5	6
CCOC(=O)CSC1=NC(=O)/C(=C/c2ccc(Br)cc2)S1	0	.	6	-3
Cc1cccc(Nc2nc(NCCCN3CCOCC3)nc(N)c2[N+](=O)[O-])c1	5	.	-74*	75*
Cc1ccc(-n2c3c(cc(C(=O)NCCCN4CCOCC4)c2=O)C(=O)CC(C)(C)C3)cc1	-1	-4	-2	-1
Cc1c(CN(C)C)c2c(n1C)C(=O)c1ccc(Br)cc1-2	1	36	-37	55*
Cc1nonc1C(=O)N/N=C/c1ccc(O)c(O)c1	3	15	5	5
CCn1c2ccccc2c(=O)c2ccccc21	31*	42	-18	10
CC12CCC(=O)N1C(C(=O)Nc1nccs1)CS2 (stereo unspecified)	.	6	.	.
CC(C)N(Cc1ccccc1)CC(O)COc1ccc(S(=O)(=O)N2CCOCC2)cc1Cl (stereo unspecified)	0	0	-1	-2
COc1ccc(-c2c3c(cc(C)[n+]2[O-])oc2ccc(OC)cc23)cc1	1	45	-44	34
CCN(CC)Cc1cc2[nH]c3c4ccc(Cl)cc4ncc3c2cc1OC	.	.	-52*	.
COc1cc(/C=N/Nc2ccc(C(F)(F)F)cn2)ccc1O	28*	28	-37	4
CCOc1ccc(S(=O)(=O)NCCC(=O)N(C)CC(=O)Nc2ccc(N3CCOCC3)cc2)cc1	-2	.	7	-4
CCCCCCCCCCCCCCCCn1cc[n+](C)c1	27*!	0	-18	24
CN(C)Cc1c(O)ccc2c1O/C(=C\C=C\c1ccccc1)C2=O	8	3	-54*	46
COc1cc(CN2CCN(C(C)C)C(CCO)C2)ccc1OCc1ccccc1 (stereo unspecified)	-1	0	2	-1
Cc1[nH][nH]c(=O)c1N=Nc1ccc(S(N)(=O)=O)cc1	3	.	-22	59*
SMILES	STK33 kinase inh	Dyrk1A ADPGlo	GSK3B inh	GSK3 alpha inh
CC(=O)C1=C(c2ccc(Br)cc2)C(=O)c2ccccc2C1=O	0	76*	0	0
CCOC(=O)c1ccc2ncc(C(=O)OCC)c(NCCCN3CCOCC3)c2c1	0	20	-7	8
N#C/C(=C\c1ccc(O)c(Br)c1)C(=O)NCc1ccccc1	8	86*	-5	13
Nc1nonc1-n1nnc(C(=O)N/N=C/c2ccccc2F)c1-c1cccs1	2	36	0	64*
CN1CCc2c(sc3nc(NN)n(Cc4ccccc4)c(=O)c23)C1	0	18	1	2
O=c1cc[nH]c2c1ccc1c(=O)cc[nH]c12	5	1	0	2
CCN(CC)CCCN(C(=O)Cn1nnc(-c2ccc(OC)c(OC)c2)n1)C(C(=O)NC(C)(C)C)c1ccc(F)cc1 (stereo unspecified)	0	1	4	0
CC(C)CCNc1nc(N)c([N+](=O)[O-])c(NC2CCCCC2)n1	-1	-3	0	0
COc1ccc(CNc2ncnc3cc(Cl)ccc23)cc1OC	.	1	1	.
CCCn1nc(NC(=O)C(C)(C)C)c2cc3cc(OC)ccc3nc21	1	32	-42	66*
CCCNCC1COc2ccccc2O1 (stereo unspecified)	-1	.	-52*	6
